The source of these data is article PMC6980386 (Traffic (Copenhagen, Denmark), 2019).

Holding throughout (type): cell-based
The target in one assay is FL huCD4 P6A (Homo sapiens, UniProt P01730, P6A). The assay can be described thus: CADA down-modulation of cellular huCD4. A digest of the protocol: (§1)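 HEK293T cells, seeded overnight in DMEM with 10% serum, 1 mM sodium pyruvate and 0.075% NaHCO₃, were lipofected with full-length human CD4 (WT or mutant). Test compound in DMSO was added 6 h post-transfection as 1:5 serial dilutions (50–0.016 μM) for 48 h. Surface CD4 was stained with FITC/APC anti-CD4 (SK3) and read by flow cytometry. IC50 is 50% of the untreated signal, from four-parameter fits of ≥3 replicate experiments. FC is mutant/WT mean IC50.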

In the next assay the target is huCD4_1–32-YFP K32A (Homo sapiens, UniProt P01730, K32A). The assay can be described thus: CADA inhibition of huCD4_1–32-YFP secretion. The settings on record: read-out: Secreted YFP IC50 (μM) Mean, HEK293T, CADA 48h. In outline: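 HEK293T cells were grown in DMEM with 10% FBS and 10 mM HEPES, seeded and left to adhere overnight, then transiently transfected with plasmid by Lipofectamine. Test compound was added 6 h after transfection as a 1:5 serial dilution (50 to 0.016 μM) for 48 h. Secreted YFP in the supernatant was captured on GFP-Trap magnetic beads for 1 h, washed with PBS and measured by flow cytometry. IC50 is the concentration that halves the signal relative to the untreated control, taken from a four-parameter fit of at least three replicate experiments. FC is the mutant mean IC50 divided by the WT mean IC50.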

The next assay addresses FL huCD4 P20G (Homo sapiens, UniProt P01730, P20G). Kind of assay: CADA down-modulation of cellular huCD4. To be noted: HEK293T, 48h. In outline:
as §1

The structures appear in SMILES notation.

In the case of `C=C1CN(S(=O)(=O)c2ccc(C)cc2)CCCN(Cc2ccccc2)CCCN(S(=O)(=O)c2ccc(C)cc2)C1` [CADA, Cyclotriazadisulfonamide], on FL huCD4 P6A (+ less, − more sensitive to CADA), the “Cellular huCD4 FC (fold change of mean IC50 relative to WT)” value is “+1.8”. The half-inhibitory concentration (IC50) on FL huCD4 P6A (read-out: Cellular huCD4 IC50 (μM) Mean, HEK293T, CADA 48h) was found to be 0.96 µM; on huCD4_1–32-YFP K32A it was 17.6 µM. The “sensitivity to CADA” value on FL huCD4 P20G is reported as “fully restored CADA sensitivity”.

As a reminder, the IC50 is the concentration that inhibits the measured activity by half.
